Measurements published in ChEMBL document CHEMBL2010673, “Structure-activity relationship of pyrrole based S-nitrosoglutathione reductase inhibitors: carboxamide modification” (Bioorg Med Chem Lett, 2012).
Calls of active or inactive are those of the source. The calls are words filed in the database; no cut-off is given here.

How the values were obtained:
[1] = biological target: D(2) dopamine receptor (Homo sapiens) (UniProt P14416); assay: Inhibition of D2S receptor at 10 uM by radioligand displacement assay
Procedure, shortened: (§1)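 Off-target radioligand binding panel. Test compound at 10 µM. Each assay had at least 6 control wells, with or without vehicle, for soluble compounds. Values are percent inhibition of radioligand binding. ≥50% inhibition was scored as a positive response.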

[2] = biological target: Endothelin-1 receptor (Homo sapiens) (UniProt P25101); assay: Inhibition of Eta receptor at 10 uM by radioligand displacement assay; procedure, shortened: as §1
[3] = biological target: Galanin receptor type 2 (Homo sapiens) (UniProt O43603); assay: Inhibition of GAL2 receptor at 10 uM by radioligand displacement assay; procedure, shortened: as §1
[4] = biological target: C-C chemokine receptor type 1 (Homo sapiens) (UniProt P32246); assay: Inhibition of CCR1 receptor at 10 uM by radioligand displacement assay; procedure, shortened: as §1
[5] = biological target: Histamine H2 receptor (Homo sapiens) (UniProt P25021); assay: Inhibition of H2 receptor at 10 uM by radioligand displacement assay; procedure, shortened: as §1
[6] = biological target: Neuromedin-K receptor (Homo sapiens) (UniProt P29371); assay: Inhibition of NK3 receptor at 10 uM by radioligand displacement assay; procedure, shortened: as §1
[7] = biological target: Neurotensin receptor type 1 (Homo sapiens) (UniProt P30989); assay: Inhibition of NTS1 receptor at 10 uM by radioligand displacement assay; procedure, shortened: as §1
[8] = biological target: Nociceptin receptor (Homo sapiens) (UniProt P41146); assay: Inhibition of NOP receptor at 10 uM by radioligand displacement assay; procedure, shortened: as §1
[9] = biological target: Thromboxane A2 receptor (Homo sapiens) (UniProt P21731); assay: Inhibition of TP receptor at 10 uM by radioligand displacement assay; procedure, shortened: as §1
[10] = biological target: 5-hydroxytryptamine receptor 5A (Homo sapiens) (UniProt P47898); assay: Inhibition of 5HT5A receptor at 10 uM by radioligand displacement assay; procedure, shortened: as §1
[11] = biological target: 5-hydroxytryptamine receptor 7 (Homo sapiens) (UniProt P34969); assay: Inhibition of 5HT7 receptor at 10 uM by radioligand displacement assay; procedure, shortened: as §1
[12] = Inhibition of Kv channel at 10 uM by radioligand displacement assay; procedure, shortened: as §1
[13] = Inhibition of chloride channel at 10 uM by radioligand displacement assay
Procedure, shortened: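 Off-target panel: radioligand binding to each receptor, channel or transporter with test compound at 10 µM; activity reported as percent inhibition of specific binding. At least 6 control wells with or without vehicle per assay. Inhibition of 50% or greater counted as a positive response.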

[14] = biological target: Sodium-dependent serotonin transporter (Homo sapiens) (UniProt P31645); assay: Inhibition of 5HT transporter at 10 uM by radioligand displacement assay; procedure, shortened: as §1
[15] = tested on: Mus musculus; assay: Toxicity in CD1 mouse assessed as adverse effect in liver at 10 mg/kg, iv qd administered for 5 days; type: organism-based; set-up: dose 10 mg/kg, route intravenous; details: in vivo, 120 h
Procedure, shortened: (§2)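 Male CD-1 mice dosed IV once daily for 5 days at 1, 10 or 50 mg/kg. Toxicity judged by histology of liver, spleen and thymus, and a no-observed-adverse-effect level (NOAEL) derived from the study.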

[16] = tested on: Mus musculus; assay: Toxicity in CD1 mouse assessed as adverse effect in liver at 50 mg/kg, iv qd administered for 5 days; type: organism-based; set-up: dose 50 mg/kg, route intravenous; details: in vivo, 120 h; procedure, shortened: as §2
[17] = tested on: Mus musculus; assay: Toxicity in CD1 mouse assessed as adverse effect in spleen at 10 mg/kg, iv qd administered for 5 days; type: organism-based; set-up: dose 10 mg/kg, route intravenous; details: in vivo, 120 h; procedure, shortened: as §2
[18] = tested on: Mus musculus; assay: Toxicity in CD1 mouse assessed as adverse effect in spleen at 50 mg/kg, iv qd administered for 5 days; type: organism-based; set-up: dose 50 mg/kg, route intravenous; details: in vivo, 120 h; procedure, shortened: as §2
[19] = tested on: Mus musculus; assay: Toxicity in CD1 mouse assessed as adverse effect in thymus at 10 mg/kg, iv qd administered for 5 days; type: organism-based; set-up: dose 10 mg/kg, route intravenous; details: in vivo, 120 h; procedure, shortened: as §2
[20] = tested on: Mus musculus; assay: Toxicity in CD1 mouse assessed as adverse effect in thymus at 50 mg/kg, iv qd administered for 5 days; type: organism-based; set-up: dose 50 mg/kg, route intravenous; details: in vivo, 120 h; procedure, shortened: as §2
[21] = Toxicity in iv dosed CD1 mouse administered qd for 5 days; type: organism-based; details: in vivo; procedure, shortened: as §2
[22] = tested on: Mus musculus; assay: Antiasthamatic activity against ovalbumin-induced asthma in ovalbumin-sensitized BALB/c mouse assessed as inhibition of methacholine-induced bronchoconstriction at 1 mg/kg, iv administered 24 hrs prior to methacholine-challenge by plethysmography; type: functional, organism-based; set-up: dose 1 mg/kg
Procedure, shortened: (§3)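 Mice made asthmatic by ovalbumin exposure. A single 1 mg/kg IV dose was given 24 h before aerosolized methacholine challenge. Controls received IV PBS vehicle or three inhaled doses of Combivent (5.2 mg/kg albuterol + 0.9 mg/kg ipratropium) at 48, 24 and 1 h before challenge. Bronchoconstriction was read by whole-body plethysmography, and eosinophils were counted in BALF. Data are mean ± SEM, 10 mice per group.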

[23] = tested on: Mus musculus; assay: Antiasthamatic activity against ovalbumin-induced asthma in ovalbumin-sensitized BALB/c mouse assessed as inhibition of methacholine-induced eosinophil infiltration in bronchoalveolar lavage fluid at 1 mg/kg, iv administered 24 hrs prior to methacholine-challenge by light microscopy; type: functional, organism-based; set-up: dose 1 mg/kg; details: Lung; procedure, shortened: as §3
[24] = tested on: Mus musculus; assay: Toxicity in CD1 mouse assessed as adverse effect in thymus iv qd administered for 5 days; details: in vivo, 120 h

Sequence of 5-hydroxytryptamine receptor 5A (Homo sapiens) (P47898 whole entry): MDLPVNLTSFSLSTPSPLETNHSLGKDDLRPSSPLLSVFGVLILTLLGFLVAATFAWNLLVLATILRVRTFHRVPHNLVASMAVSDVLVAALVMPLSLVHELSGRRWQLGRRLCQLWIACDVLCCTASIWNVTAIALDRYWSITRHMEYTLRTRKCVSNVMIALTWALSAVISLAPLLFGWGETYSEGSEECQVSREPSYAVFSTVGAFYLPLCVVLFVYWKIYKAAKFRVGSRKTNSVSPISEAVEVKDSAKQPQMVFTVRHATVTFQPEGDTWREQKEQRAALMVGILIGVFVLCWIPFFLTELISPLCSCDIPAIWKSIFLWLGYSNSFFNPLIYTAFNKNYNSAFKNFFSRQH
Sequence of D(2) dopamine receptor (Homo sapiens) (P14416 whole entry): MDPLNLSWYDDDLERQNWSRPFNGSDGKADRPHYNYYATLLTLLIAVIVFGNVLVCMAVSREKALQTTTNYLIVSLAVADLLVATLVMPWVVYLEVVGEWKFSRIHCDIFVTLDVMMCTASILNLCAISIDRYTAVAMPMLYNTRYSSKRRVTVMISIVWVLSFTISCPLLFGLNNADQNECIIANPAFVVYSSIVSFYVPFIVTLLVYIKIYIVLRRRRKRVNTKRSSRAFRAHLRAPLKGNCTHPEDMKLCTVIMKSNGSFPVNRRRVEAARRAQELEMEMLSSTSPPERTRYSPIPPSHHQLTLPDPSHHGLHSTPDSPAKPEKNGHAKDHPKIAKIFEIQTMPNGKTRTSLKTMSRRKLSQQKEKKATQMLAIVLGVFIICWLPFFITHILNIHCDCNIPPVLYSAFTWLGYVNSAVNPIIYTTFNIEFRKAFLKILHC
Sequence of Sodium-dependent serotonin transporter (Homo sapiens) (P31645 whole entry, looked up): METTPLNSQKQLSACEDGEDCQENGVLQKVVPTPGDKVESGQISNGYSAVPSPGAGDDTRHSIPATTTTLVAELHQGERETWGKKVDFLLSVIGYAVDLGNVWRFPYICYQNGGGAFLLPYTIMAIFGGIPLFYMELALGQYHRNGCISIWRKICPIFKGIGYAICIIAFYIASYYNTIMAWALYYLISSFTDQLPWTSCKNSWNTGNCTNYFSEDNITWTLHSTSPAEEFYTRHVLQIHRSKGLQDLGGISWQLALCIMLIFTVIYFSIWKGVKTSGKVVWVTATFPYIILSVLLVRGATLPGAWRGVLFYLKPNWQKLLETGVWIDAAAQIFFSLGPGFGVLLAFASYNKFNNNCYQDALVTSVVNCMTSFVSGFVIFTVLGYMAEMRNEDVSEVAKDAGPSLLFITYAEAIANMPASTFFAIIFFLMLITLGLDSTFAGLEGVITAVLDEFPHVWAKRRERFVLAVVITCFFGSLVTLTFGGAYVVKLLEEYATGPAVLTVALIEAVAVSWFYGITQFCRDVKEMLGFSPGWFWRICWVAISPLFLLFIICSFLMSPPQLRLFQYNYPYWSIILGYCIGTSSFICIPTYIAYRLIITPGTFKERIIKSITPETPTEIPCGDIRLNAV
Sequence of Galanin receptor type 2 (Homo sapiens) (O43603 whole entry): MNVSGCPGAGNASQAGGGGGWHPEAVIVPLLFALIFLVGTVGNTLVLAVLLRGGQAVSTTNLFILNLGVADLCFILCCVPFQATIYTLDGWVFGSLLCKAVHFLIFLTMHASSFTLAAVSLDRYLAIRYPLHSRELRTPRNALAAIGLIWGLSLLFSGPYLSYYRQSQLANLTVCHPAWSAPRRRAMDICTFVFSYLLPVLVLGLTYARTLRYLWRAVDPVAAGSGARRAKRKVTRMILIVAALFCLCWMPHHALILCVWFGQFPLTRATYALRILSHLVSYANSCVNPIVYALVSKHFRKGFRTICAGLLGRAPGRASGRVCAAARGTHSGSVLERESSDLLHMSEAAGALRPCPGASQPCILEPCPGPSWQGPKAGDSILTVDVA
Sequence of Thromboxane A2 receptor (Homo sapiens) (P21731 whole entry): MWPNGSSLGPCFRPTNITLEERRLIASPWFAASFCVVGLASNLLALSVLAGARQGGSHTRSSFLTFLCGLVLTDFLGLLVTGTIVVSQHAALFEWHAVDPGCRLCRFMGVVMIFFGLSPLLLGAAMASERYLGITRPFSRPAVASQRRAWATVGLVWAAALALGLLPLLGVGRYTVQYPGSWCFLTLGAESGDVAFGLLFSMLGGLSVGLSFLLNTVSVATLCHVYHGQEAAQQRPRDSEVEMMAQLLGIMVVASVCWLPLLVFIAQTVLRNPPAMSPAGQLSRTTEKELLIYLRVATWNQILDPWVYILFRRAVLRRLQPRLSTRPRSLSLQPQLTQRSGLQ
Sequence of C-C chemokine receptor type 1 (Homo sapiens) (P32246 whole entry): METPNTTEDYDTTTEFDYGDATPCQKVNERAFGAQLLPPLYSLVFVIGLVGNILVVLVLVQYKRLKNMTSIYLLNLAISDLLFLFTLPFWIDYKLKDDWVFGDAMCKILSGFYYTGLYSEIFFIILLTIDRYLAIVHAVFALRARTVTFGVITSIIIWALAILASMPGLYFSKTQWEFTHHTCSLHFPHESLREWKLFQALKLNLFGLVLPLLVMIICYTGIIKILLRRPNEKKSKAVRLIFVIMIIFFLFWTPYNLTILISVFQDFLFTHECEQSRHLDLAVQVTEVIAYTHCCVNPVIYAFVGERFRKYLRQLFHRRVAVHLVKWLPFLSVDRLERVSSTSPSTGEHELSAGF
Sequence of Neuromedin-K receptor (Homo sapiens) (P29371 whole entry): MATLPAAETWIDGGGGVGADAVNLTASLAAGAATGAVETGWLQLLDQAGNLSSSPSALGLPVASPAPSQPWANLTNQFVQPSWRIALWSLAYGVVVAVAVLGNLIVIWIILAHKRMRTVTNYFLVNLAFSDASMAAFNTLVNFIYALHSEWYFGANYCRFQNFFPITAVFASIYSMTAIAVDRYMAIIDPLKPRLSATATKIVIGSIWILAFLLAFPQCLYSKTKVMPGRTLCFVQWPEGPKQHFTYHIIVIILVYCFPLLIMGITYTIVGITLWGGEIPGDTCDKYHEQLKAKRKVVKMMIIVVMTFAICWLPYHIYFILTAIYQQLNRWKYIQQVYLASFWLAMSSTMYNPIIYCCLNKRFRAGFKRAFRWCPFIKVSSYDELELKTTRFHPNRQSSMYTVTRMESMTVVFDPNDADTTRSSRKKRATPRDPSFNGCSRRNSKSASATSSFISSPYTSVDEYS
Sequence of Endothelin-1 receptor (Homo sapiens) (P25101 whole entry): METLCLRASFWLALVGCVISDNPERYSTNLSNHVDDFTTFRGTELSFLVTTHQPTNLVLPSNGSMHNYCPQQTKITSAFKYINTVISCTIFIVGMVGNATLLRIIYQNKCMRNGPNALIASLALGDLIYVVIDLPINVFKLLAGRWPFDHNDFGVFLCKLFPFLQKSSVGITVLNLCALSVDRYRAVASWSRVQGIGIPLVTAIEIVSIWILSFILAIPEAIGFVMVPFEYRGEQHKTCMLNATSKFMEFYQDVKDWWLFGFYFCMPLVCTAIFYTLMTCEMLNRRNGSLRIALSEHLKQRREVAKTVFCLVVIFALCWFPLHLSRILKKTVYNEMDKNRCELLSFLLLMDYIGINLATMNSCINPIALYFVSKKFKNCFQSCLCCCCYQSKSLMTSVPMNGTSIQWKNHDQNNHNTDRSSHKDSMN
Sequence of Nociceptin receptor (Homo sapiens) (P41146 whole entry): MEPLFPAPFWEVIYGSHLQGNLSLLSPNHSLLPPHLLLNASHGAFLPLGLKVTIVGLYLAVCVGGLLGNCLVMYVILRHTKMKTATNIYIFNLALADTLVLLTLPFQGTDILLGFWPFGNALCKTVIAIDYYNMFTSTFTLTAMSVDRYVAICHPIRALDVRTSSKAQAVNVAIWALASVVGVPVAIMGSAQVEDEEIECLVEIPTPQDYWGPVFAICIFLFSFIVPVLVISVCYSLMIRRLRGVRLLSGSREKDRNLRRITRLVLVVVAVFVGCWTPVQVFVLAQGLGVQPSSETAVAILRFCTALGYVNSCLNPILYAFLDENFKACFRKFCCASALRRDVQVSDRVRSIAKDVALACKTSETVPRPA
Sequence of Histamine H2 receptor (Homo sapiens) (P25021 whole entry): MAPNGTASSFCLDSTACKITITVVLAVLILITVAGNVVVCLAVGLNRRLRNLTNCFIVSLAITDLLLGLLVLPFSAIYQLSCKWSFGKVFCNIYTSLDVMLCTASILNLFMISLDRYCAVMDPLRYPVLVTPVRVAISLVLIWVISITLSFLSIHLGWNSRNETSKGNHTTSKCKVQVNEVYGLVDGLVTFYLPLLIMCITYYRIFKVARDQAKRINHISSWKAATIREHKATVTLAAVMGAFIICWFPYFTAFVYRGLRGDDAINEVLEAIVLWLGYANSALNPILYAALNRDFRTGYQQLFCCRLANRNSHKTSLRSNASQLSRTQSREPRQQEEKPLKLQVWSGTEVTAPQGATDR
Sequence of Neurotensin receptor type 1 (Homo sapiens) (P30989 whole entry): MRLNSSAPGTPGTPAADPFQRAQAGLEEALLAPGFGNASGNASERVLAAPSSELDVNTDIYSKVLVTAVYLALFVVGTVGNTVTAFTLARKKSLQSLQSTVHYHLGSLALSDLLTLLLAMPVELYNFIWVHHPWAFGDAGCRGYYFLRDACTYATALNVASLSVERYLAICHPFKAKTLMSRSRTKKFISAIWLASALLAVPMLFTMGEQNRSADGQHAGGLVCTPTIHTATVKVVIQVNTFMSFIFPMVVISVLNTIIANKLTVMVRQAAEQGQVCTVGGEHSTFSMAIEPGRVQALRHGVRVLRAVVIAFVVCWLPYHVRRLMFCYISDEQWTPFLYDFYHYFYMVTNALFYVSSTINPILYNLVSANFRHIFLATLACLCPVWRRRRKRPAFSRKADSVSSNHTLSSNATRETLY

Structure (SMILES) | inhibition [1] | inhibition [2] | inhibition [3] | inhibition [4] | inhibition [5] | inhibition [6] | inhibition [7] | inhibition [8] | inhibition [9] | inhibition [10] | inhibition [11] | inhibition [12] | inhibition [13] | inhibition [14] | other results
Cc1cc(NS(C)(=O)=O)ccc1-n1c(CCC(=O)O)ccc1-c1ccc(-n2ccnc2)cc1 | inactive | inactive | inactive | inactive | inactive | inactive | inactive | inactive | inactive | inactive | inactive | inactive | inactive | inactive | –
Cc1cc(NS(C)(=O)=O)ccc1-n1c(CCC(=O)O)ccc1-c1ccc(-n2ccnc2C)s1 | inactive | inactive | inactive | inactive | inactive | inactive | inactive | inactive | inactive | inactive | inactive | inactive | inactive | inactive | Activity [15]: Toxic; Activity [16]: Toxic; Activity [17]: Toxic; Activity [18]: Toxic; Activity [19]: Toxic; Activity [20]: Toxic; NOAEL at 120 h [21]: 1 mg/kg/day; Activity [22]: Active; Activity [23]: Active; Activity [24]: Toxic
